Assay results reported in PMC9828441 (Acta Biochimica et Biophysica Sinica, 2022).

System: PC9 cells
Assay: Cell cycle by PI staining flow cytometry
Type: cell-based, human
Conditions: PC9, 24 h
In short: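 Cells in RPMI 1640 with 10% FBS (37°C, 5% CO2) were seeded in 6-well plates at 20–25% confluence and exposed to graded test compound or a reference EGFR inhibitor for 24 h. They were then fixed in 70% ethanol for 24 h at 4°C, washed twice in PBS, treated with RNase A at 37°C for 30 min and stained with PI (50 μg/mL) for 10 min. DNA content was read by flow cytometry.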

`COc1cc2ncnc(Nc3ccc(F)c(Cl)c3)c2cc1OCCCN1CCOCC1` [gefitinib] was tested, and the cell cycle arrest was “arrested only PC9 (EGFR L858R+) cells at G0/G1 phase”.
